Data set [1] is described as follows: AUC in plasma of healthy human at 500 mg, po administered at tablet formulation with immediate release by microdialysis. Format: ADME, organism-based.
Data set [2] can be described thus: AUC in plasma of healthy human at 750 mg. po administered at tablet formulation with maximum release by microdialysis. The class given is ADME, organism-based.
Data set [3] is described as follows: AUC in plasma of healthy human at 500 mg, po administered at tablet formulation with maximum release by microdialysis. The class given is ADME, organism-based.
Data set [4] in a line: AUC in plasma of healthy human at 400 mg, po by microdialysis. The class given is ADME, organism-based.
Data set [5] in a line: fT>MIC in skeletal muscle of healthy human at 500 mg, iv by microdialysis.
A short description of data set [6]: Volume of distribution at steady state in plasma of healthy human at […] […]. The class given is ADME, organism-based. The conditions noted are these: read-out: Vdss. The method, boiled down:
(§1)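 Twelve healthy volunteers received a single 500 mg dose as a 2-h i.v. infusion. K2EDTA blood was drawn from the opposite arm from predose to 24 h over 13 timepoints. Plasma was precipitated with acetonitrile/formic acid and perchloric acid. Protein binding was measured by ultrafiltration at 2 and 12 h, and free levels were derived per subject. Analysis was noncompartmental: linear-trapezoidal AUC, with λz from terminal-phase regression.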

Data set [7] in a line: AUC (0 to infinity) in adipose tissue of healthy human at 200 mg/l administered via microdialysis probe up to 12 hrs. The class given is ADME. The arrangement: time infinity. The method, boiled down:
(§2)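 Twelve healthy volunteers were given a single 500 mg dose as a 2-h i.v. infusion. Microdialysis probes in skeletal muscle and s.c. adipose tissue were perfused with lactated Ringer's at 1.5 μl/min. Each probe was calibrated by retrodialysis with drug at 200 mg/liter, followed by a 4-h washout. Dialysate was collected every 20 min to 12 h, then at 16 and 24 h, and assayed by HPLC-UV. Values were recovery-corrected and analysed noncompartmentally.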

A short description of data set [8]: Half life in muscle of healthy human at 200 mg/l administered via microdialysis probe up to 12 hrs. Format: ADME, tissue-based, Muscle tissue. The procedure, abridged: as §2
Data set [9] is described as follows: Cmax in muscle of healthy human at 200 mg/l administered via microdialysis probe up to 12 hrs. Format: ADME, organism-based, Muscle tissue. The procedure, abridged:
as §2

Data set [10] in a line: Ratio of AUC in adipose tissue to fAUC in plasma of healthy human at 200 mg/l administered via microdialysis probe up to 12 hrs. The conditions noted are these: other. The class given is ADME.
A short description of data set [11]: Cmax in adipose tissue of healthy human at 200 mg/l administered via microdialysis probe up to 12 hrs. Format: ADME, organism-based. The procedure, abridged:
as §2

The nature of data set [12]: AUClast in muscle of healthy human at 200 mg/l administered via microdialysis probe up to 12 hrs. Format: ADME, tissue-based, Muscle tissue. Set-up: time < 12 hr. The procedure, abridged: as §2
Data set [13] is described as follows: AUC (0 to infinity) in muscle of healthy human at 200 mg/l administered via microdialysis probe up to 12 hrs. Format: ADME, tissue-based, Muscle tissue. The arrangement: time infinity. The procedure, abridged: as §2
Data set [14] relates to Streptococcus pneumoniae. The data set is described as follows: Antibacterial activity against penicillin-resistant Streptococcus pneumoniae. The class given is functional.
Data set [15] is described as follows: AUClast in adipose tissue of healthy human at 200 mg/l administered via microdialysis probe up to 12 hrs. Format: ADME. Set-up: time < 12 hr. The procedure, abridged: as §2
Data set [16] is described as follows: Half life in adipose tissue of healthy human at 200 mg/l administered via microdialysis probe up to 12 hrs. The class given is ADME, tissue-based. The method, boiled down: as §2
The nature of data set [17]: fT>MIC in adipose tissue of healthy human at 500 mg, iv by microdialysis.
Data set [18] is described as follows: AUC (0 to infinity) in plasma of healthy human at […] up to 12 hrs. Set-up: time infinity. Format: ADME. The method, boiled down: as §1
Data set [19] concerns Staphylococcus aureus. Description: Antibacterial activity against methicillin-resistant Staphylococcus aureus. The class given is functional.

≈ marks a conversion by molar mass, not a printed value.

In the case of `N[C@@H](C(=O)N[C@@H]1C(=O)N2C(C(=O)O)=C(Cl)CS[C@H]12)c1ccccc1` [CEFACLOR ANHYDROUS], the values for the AUC in [1], in [2] and in data set [3] were 17600 ng·h/mL, 22100 ng·h/mL and 13700 ng·h/mL, respectively.

For `C=CC1=C(C(=O)O)N2C(=O)[C@@H](NC(=O)/C(=N\OCC(=O)O)c3csc(N)n3)[C@H]2SC1` [CEFIXIME], the AUC in data set [4] came to 25600 ng·h/mL.

In data set [4], `COCC1=C(C(=O)O)N2C(=O)[C@@H](NC(=O)/C(=N\OC)c3csc(N)n3)[C@H]2SC1` [CEFPODOXIME] showed an AUC of 22400 ng·h/mL.

Regarding `Nc1nc(/C(=N/O)C(=O)N[C@@H]2C(=O)N3C(C(=O)O)=C(/C=C4\CCN([C@@H]5CCNC5)C4=O)CS[C@H]23)ns1` [CEFTOBIPROLE], the Efficacy in data set [5] is given as 53.6%; in data set [17] it was 35.1%. In addition, the Vd in [6] turned out to be 14.6 L. Moreover, the AUC(0-inf) in [7] was 36500 ng·h/mL; in data set [13] it was 53200 ng·h/mL; in data set [18], 98000 ng·h/mL. Besides, the figures for the half-life in data set [8] and in data set [16] were 2.61 h and 2.56 h, respectively. Further, the maximum concentration (Cmax) in data set [9] was 14000 ng/mL; in [11], 9610 ng/mL. Besides, in data set [10], the “Ratio AUC” value is listed as 0.49. Further, the values for the AUC(0-t) at 12 h in data set [12] and in [15] were 50600 ng·h/mL and 34300 ng·h/mL, respectively. Moreover, the MIC90 in data set [14] and in data set [19] was 2 µg/mL (≈ 3.74 µM) in each case.

A word on the AUC: it is concentration integrated over time. A higher AUC goes with high exposure. A word on the AUC(0-inf): it is total exposure, with the tail of the curve extrapolated. As usually defined, the half-life is the time needed for the level to fall by half in the phase considered. Low readings indicate rapid decline, high ones slow decline. By Cmax is commonly meant the peak of the concentration-time curve. By AUC(0-t) is commonly meant the area under the concentration-time curve up to a stated or last time point. A low value points to less exposure. The term MIC90 denotes an inhibitory concentration at the 90% level, which refers to growth in some studies and to a panel of isolates in others. Read a low MIC90 as greater potency.

The values are drawn from ChEMBL document CHEMBL1649472, “Soft-tissue penetration of ceftobiprole in healthy volunteers determined by in vivo microdialysis” (Antimicrob Agents Chemother, 2009).
